According to ChEMBL document CHEMBL1157203, “Synthesis and cytotoxic activity of gamma-aryl substituted alpha-alkylidene-gamma-lactones and alpha-alkylidene-gamma-lactams” (Bioorg Med Chem, 2008):
Where “and” joins values, the source holds several entries; their conditions need not be identical. Equal entries are not always repeated.

What was measured:
Assay type in all cases: functional, cell-based
NALM-6 = test: Cytotoxicity against human NALM6 cells after 48 hrs by MTT assay
In short: (§1)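 HL-60 (promyelocytic) and NALM-6 (lymphoblastic) cells grown in RPMI 1640 with 10% heat-inactivated FBS, streptomycin and penicillin, 37 °C, 5% CO2. Exponentially growing cells seeded at 8×10^3/well. Compounds prepared fresh from DMSO stocks and tested at 10^-7 to 10^-3 M for 46 h, then MTT 2 h. Formazan dissolved in 20% SDS/50% DMF pH 4.7, absorbance 562 and 630 nm. IC50 taken from concentration-response curves, means of at least 6 repeats ± SD.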

HL-60 = test: Cytotoxicity against human HL60 cells after 48 hrs by MTT assay; in short: as §1
L1210 = test: Cytotoxicity against mouse L1210 cells after 48 hrs by tetrazolium dye method

SMILES	IC50 (NALM-6; Homo sapiens, NALM-6, 48 h)	IC50 (HL-60; Homo sapiens, HL-60, 48 h)	IC50 (L1210; Mus musculus, L1210, 48 h)	IC50 (HL-60; hl-60)	IC50 (L1210; l1210)	IC50 (NALM-6; nalm-6)
C=C1CC(c2ccccc2)N(C)C1=O (configuration not stated)	553 µM	989 µM	> 50 µM			
C=C1C(=O)OC(c2ccc(Br)cc2)C1C (configuration not stated)				41.8 µM and 5.05 µM	7.5 µM and 1.55 µM	
C=C1C(=O)OC(c2ccc(OC)cc2)C1C (configuration not stated)				37.9 µM and 5.69 µM	14.2 µM and 3.65 µM	38.6 µM and 5.23 µM
C=C1CC(c2ccc(Br)cc2)N(C)C1=O (configuration not stated)	141 µM	220 µM	> 50 µM			
C=C1CC(c2ccc(Br)cc2)OC1=O (configuration not stated)	85.3 µM	20.3 µM	1.3 µM			
CC(C)/C=C1\CC(c2ccccc2)N(C)C1=O (configuration not stated)	351 µM	81.3 µM	> 50 µM			
C=C1CC(c2ccc(OC)cc2)N(C)C1=O (configuration not stated)	523 µM	611 µM	> 50 µM			
C=C1CC(c2cccc3ccccc23)OC1=O (configuration not stated)	3.86 µM	4.42 µM	4.3 µM			
CC(C)/C=C1/CC(c2ccccc2)OC1=O (configuration not stated)	483 µM	159 µM	> 50 µM			
C=C1C(=O)OC(c2ccccc2)C1C (configuration not stated)	7.91 µM	8.97 µM		8.97 µM	4 µM and 28 µM	7.91 µM
O=C1OC(c2ccccc2)C/C1=C\c1ccccc1 (configuration not stated)	497 µM	> 1000 µM	> 50 µM			
C=C1CC(c2ccccc2)OC1=O (configuration not stated)	9.13 µM	36.9 µM	1.4 µM			
